The values below come from publication PMC6761749 (ACS Omega, 2019).

One assay concerns the target T1, human TLR7 (Homo sapiens, UniProt Q9NYK1).
T1 sequence (Q9NYK1 27-1049): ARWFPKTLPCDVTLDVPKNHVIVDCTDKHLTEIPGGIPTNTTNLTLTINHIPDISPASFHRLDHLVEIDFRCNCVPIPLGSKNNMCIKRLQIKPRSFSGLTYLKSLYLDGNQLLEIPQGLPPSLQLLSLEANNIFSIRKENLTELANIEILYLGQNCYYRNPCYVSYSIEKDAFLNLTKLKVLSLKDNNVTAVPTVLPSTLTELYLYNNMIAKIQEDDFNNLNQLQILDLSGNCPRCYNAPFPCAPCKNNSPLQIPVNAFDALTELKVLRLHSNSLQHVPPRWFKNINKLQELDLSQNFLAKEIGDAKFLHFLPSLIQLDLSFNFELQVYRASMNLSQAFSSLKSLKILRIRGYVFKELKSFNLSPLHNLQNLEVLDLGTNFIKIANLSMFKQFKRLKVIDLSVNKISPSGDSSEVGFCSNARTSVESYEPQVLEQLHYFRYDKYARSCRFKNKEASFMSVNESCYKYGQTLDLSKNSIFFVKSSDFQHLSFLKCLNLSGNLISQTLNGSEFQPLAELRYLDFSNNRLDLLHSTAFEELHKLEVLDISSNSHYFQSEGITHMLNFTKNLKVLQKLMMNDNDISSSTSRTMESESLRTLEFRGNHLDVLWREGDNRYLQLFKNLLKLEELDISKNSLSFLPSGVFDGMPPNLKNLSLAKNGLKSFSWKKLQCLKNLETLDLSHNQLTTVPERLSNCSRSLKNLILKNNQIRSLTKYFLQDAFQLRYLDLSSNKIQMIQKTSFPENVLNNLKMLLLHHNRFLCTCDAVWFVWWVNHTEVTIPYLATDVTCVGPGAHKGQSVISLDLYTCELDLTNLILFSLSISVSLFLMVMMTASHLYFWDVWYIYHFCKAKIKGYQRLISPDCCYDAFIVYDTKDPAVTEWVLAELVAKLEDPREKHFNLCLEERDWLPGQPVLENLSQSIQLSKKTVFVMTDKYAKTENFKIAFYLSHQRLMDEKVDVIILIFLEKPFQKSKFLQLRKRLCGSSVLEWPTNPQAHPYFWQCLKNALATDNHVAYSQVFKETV
The experiment in a line: HEK293-hTLR7 NFκB SEAP reporter assay. The format is cell-based. As to conditions: comparator 1b. In general terms: In a reporter assay the amount or activity of a reporter protein is the signal.

Another assay concerns human PBMCs. Briefly: TNFα induction from human PBMCs. As to conditions: hPBMCs, in the dose range evaluated. The format is cell-based. Summed up:
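Donor PBMCs from healthy human whole blood were isolated on a Ficoll-Hypaque 1.077 gradient and plated at 0.5 × 10^6 cells/well in RPMI-1640 with pen/strep/glutamine and 10% heat-inactivated FBS. Test compounds (stocks 3–5 mg/mL in 2% glycerol–10% DMSO/water) were added at increasing concentrations for 24 h. Supernatant TNFα and IFNα were measured by ELISA. MEC is the lowest tested dose inducing cytokine. Values come from one of three donors.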

`CCCCOc1nc(N)c2[nH]c(=O)n(CCN3CCNCC3)c2n1.Cl` [Compound 7a, 6-Amino-2-butoxy-9-(4-piperazinyl)ethyl-7,9-dihydro-8H-purin-8-one Hydrochloride]: at human TLR7, the “fold less active (hTLR7) than 1b” value stood at 12 fold.
As to `CCCCOc1nc(N)c2[nH]c(=O)n(C3CNC3)c2n1.Cl` [Compound 3a, 6-Amino-2-butoxy-9-(3-azetidinyl)-7,9-dihydro-8H-purin-8-one Hydrochloride], the TNFα induction entry with human PBMCs is “did not induce measurable TNFα”.
